This passage reports GI50 results from ChEMBL document CHEMBL1154725, “Synthesis and antitumor evaluation of novel diarylsulfonylurea derivatives: molecular modeling applications” (2010).

Common to all, as to type: functional
In one assay the test system is EKVX. In words: Growth inhibition of human EKVX cells after 48 hrs. Put shortly:
(§1)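 NCI in vitro human tumour cell line screen (about 60 lines, nine subpanels). Compounds dissolved in DMSO, diluted in phosphate-buffered saline (final DMSO under 1%), tested at five concentrations from 0.01 to 100, in duplicate wells. Cells at 6 × 10⁴ cells/mL, 37 °C, 5% CO₂, 48 h. GI50 (50% decrease in net growth) taken from log concentration versus % growth inhibition curves; subpanel values are subpanel mean-graph midpoints.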

Another assay has as its system HCC 2998. Kind of assay: Growth inhibition of human HCC2998 cells after 48 hrs. Particulars: HCC 2998, 48 h. In short, it runs like this: as §1
In another assay the test system is UACC-257. In words: Growth inhibition of human UACC257 cells after 48 hrs. The following applies: UACC-257, 48 h. In short, it runs like this:
as §1

Another assay has as its system MCF7. In words: Growth inhibition of human MCF7 cells after 48 hrs. The following applies: MCF7, 48 h. In short, it runs like this: as §1
A further assay deals with Leukemia cell. Kind of assay: Growth inhibition of human Leukemia cells after 48 hrs. Put shortly:
as §1

Another assay concerns NSCLC. In words: Growth inhibition of human NSCLC cell after 48 hrs. Put shortly: as §1
Assay [1] can be described thus: Growth inhibition of human Colon cancer cells after 48 hrs. The following applies: Cancer cell lines. In short, it runs like this: as §1
Assay [2] is described as follows: Growth inhibition of human CNS cancer cells after 48 hrs. The following applies: Cancer cell lines. In short, it runs like this: as §1
The next assay concerns Melanoma cell. In words: Growth inhibition of human Melanoma cells after 48 hrs. In short, it runs like this:
as §1

Assay [3] in a line: Growth inhibition of human Ovarian cancer cells after 48 hrs. The following applies: Cancer cell lines. Put shortly:
as §1

Assay [4] is described as follows: Growth inhibition of human Renal cancer cells after 48 hrs. Particulars: Cancer cell lines. Put shortly: as §1
A short description of assay [5]: Growth inhibition of human Prostate cancer cells after 48 hrs. The following applies: Cancer cell lines. In short, it runs like this: as §1
Assay [6] in a line: Growth inhibition of human Breast cancer cells after 48 hrs. The following applies: Cancer cell lines. In short, it runs like this:
as §1

Another assay concerns OVCAR-3. Kind of assay: Growth inhibition of human OVCAR-3 cells after 48 hrs. Particulars: OVCAR-3, 48 h. In short, it runs like this:
as §1

The structures appear in SMILES notation.

Regarding `CCCNC(=O)c1c(NC(=O)NS(=O)(=O)c2ccccc2)sc2c1CCCCC2`, the GI50 – broadly, the concentration giving 50% growth inhibition – with EKVX was 6.2 µM; in the assay on HCC 2998, more than 100 µM; with UACC-257, more than 100 µM; with MCF7, more than 100 µM; with Leukemia cell, 42.2 µM; with NSCLC, 54.2 µM. Further, the GI50 in [1] was determined as 85.3 µM; in assay [2], 72.5 µM; with Melanoma cell it was 65.3 µM; in assay [3] it was 76.5 µM; in assay [4], 80.3 µM; in assay [5] it was 90.2 µM. The GI50 in [6] was 70.3 µM; in the assay with OVCAR-3 it was more than 100 µM.
With `O=C(Nc1sc2c(c1C(=O)NNc1ccccc1)CCCCC2)NS(=O)(=O)c1ccccc1`, the 50% growth inhibitory concentration (GI50) is more than 100 µM in the assay on EKVX; 6.3 µM in the assay on HCC 2998; more than 100 µM in the assay with UACC-257; more than 100 µM in the assay on MCF7; 18.6 µM in the assay with Leukemia cell; 16 µM with NSCLC. Also, the GI50 was 7 µM in [1]; 30.9 µM in assay [2]; 32.3 µM in the assay on Melanoma cell; 15.2 µM in [3]; 26.3 µM in assay [4]; more than 100 µM in [5]. Moreover, the 50% growth inhibitory concentration (GI50) was 18.5 µM in assay [6] and 15.2 µM in the assay with OVCAR-3.
For `CN1CCN(C(=O)c2c(NC(=O)NS(=O)(=O)c3ccccc3)sc3c2CCCCC3)CC1`, the concentration for 50% growth inhibition (GI50) with EKVX is more than 100 µM; in the assay on HCC 2998 it was 15.3 µM; in the assay on UACC-257, more than 100 µM; in the assay with MCF7 it was more than 100 µM; in the assay on Leukemia cell it was more than 100 µM; with NSCLC, 22.3 µM. The GI50 in assay [1] was determined as 9.2 µM; in assay [2], 56.2 µM; with Melanoma cell, 61.2 µM; in assay [3] it was 31.3 µM; in assay [4], 42.3 µM; in assay [5] it was 80.2 µM. The GI50 in assay [6] was 49.2 µM; in the assay with OVCAR-3 it was more than 100 µM.
With `CCCCNC(=O)c1c(NC(=O)NS(=O)(=O)c2ccccc2)sc2c1CCCCC2`, the GI50 in the assay with Leukemia cell was more than 100 µM; in the assay with NSCLC, 30.3 µM; in assay [1], 65.2 µM; in assay [2] it was 85.3 µM; in the assay with Melanoma cell it was 76.7 µM; in assay [3], more than 100 µM. Further, the GI50 in assay [4] turned out to be 72.3 µM; in [5], 92.6 µM; in assay [6], 85.2 µM.
As for `NNC(=O)c1c(NC(=O)NS(=O)(=O)c2ccccc2)sc2c1CCCCC2`, the GI50 with EKVX is more than 100 µM; with HCC 2998, 0.9 µM; with UACC-257 it was 2.8 µM; with MCF7, 4.2 µM; in the assay on Leukemia cell, 30.3 µM; with NSCLC, 10.5 µM. The GI50 is 3.5 µM in assay [1]; more than 100 µM in [2]; 4.5 µM with Melanoma cell; 1.5 µM in [3]; more than 100 µM in assay [4]; 15.8 µM in assay [5]. The GI50 was 4.5 µM in [6] and more than 100 µM in the assay with OVCAR-3.
Regarding `O=C(Nc1sc2c(c1C(=O)NNc1ccc(Br)cc1)CCCCC2)NS(=O)(=O)c1ccccc1`, the GI50 in the assay with EKVX was more than 100 µM; in the assay on HCC 2998 it was 1.6 µM; in the assay on UACC-257 it was more than 100 µM; in the assay on MCF7, more than 100 µM; in the assay with Leukemia cell, more than 100 µM; with NSCLC, 11.5 µM. In addition, the 50% growth inhibitory concentration (GI50) in assay [1] is 1.6 µM; in assay [2], 25.5 µM; in the assay with Melanoma cell, 31.3 µM; in assay [3] it was 10.2 µM; in [4], 11.5 µM; in assay [5], more than 100 µM. In addition, the values for the GI50 (in [6]; in the assay on OVCAR-3) were 5.3 µM and 14.8 µM, respectively.
On to `O=c1[nH]c2sc3c(c2c(=O)n1S(=O)(=O)c1ccccc1)CCCCC3`, for which the 50% growth inhibitory concentration (GI50) was 3.8 µM with EKVX; 19.5 µM with HCC 2998; more than 100 µM in the assay with UACC-257; more than 100 µM with MCF7; 42.2 µM in the assay on Leukemia cell; 9.3 µM in the assay on NSCLC. In addition, the 50% growth inhibitory concentration (GI50) in assay [1] came to 20.5 µM; in assay [2], 81.3 µM; in the assay with Melanoma cell, 26.2 µM; in assay [3], 34.2 µM; in [4] it was 50.2 µM; in [5], 34.2 µM. In addition, the GI50 was 22.5 µM in [6] and more than 100 µM with OVCAR-3.
Regarding `O=C(Nc1sc2c(c1C(=O)NNc1ccc(Cl)cc1)CCCCC2)NS(=O)(=O)c1ccccc1`, the concentration for 50% growth inhibition (GI50) in the assay on EKVX was more than 100 µM; in the assay with HCC 2998 it was 2.9 µM; in the assay on UACC-257 it was more than 100 µM; in the assay on MCF7, 8.3 µM; in the assay with Leukemia cell it was 30.6 µM; in the assay with NSCLC, 8.6 µM. The GI50 in [1] was 1.2 µM; in assay [2] it was 12 µM; in the assay on Melanoma cell, 4.2 µM; in assay [3], 7.5 µM; in assay [4], more than 100 µM; in assay [5], 14.5 µM. For the same compound, the GI50 is 5.9 µM in assay [6] and more than 100 µM in the assay with OVCAR-3.
In the case of `O=C(Nc1sc2c(c1C(=O)N1CCN(c3ccccc3)CC1)CCCCC2)NS(=O)(=O)c1ccccc1`, the 50% growth inhibitory concentration (GI50) in the assay on EKVX was more than 100 µM; in the assay with HCC 2998, 16.9 µM; with UACC-257, more than 100 µM; with MCF7, more than 100 µM; in the assay on Leukemia cell it was more than 100 µM; in the assay with NSCLC, 36.2 µM. For the same compound, the concentration for 50% growth inhibition (GI50) in [1] amounted to 11.5 µM; in assay [2], 55.8 µM; in the assay with Melanoma cell it was 52.3 µM; in assay [3] it was 36.2 µM; in assay [4], 65.2 µM; in assay [5], 60.3 µM. Besides, the GI50 came to 58.2 µM in assay [6] and 11.9 µM in the assay on OVCAR-3.
